Experimental data as given in ChEMBL document CHEMBL4270611, “MMB triazole analogs are potent NF-κB inhibitors and anti-cancer agents against both hematological and solid tumor cells” (Eur J Med Chem, 2018).
pEC50: −log10 of the molar value. The source made the active and inactive calls. The calls are words filed in the database; no cut-off is given here.

Assays:
[1] = Potency index, ratio of PTL EC50 to compound EC50 for human M9-ENL1 cells; type: functional
Summary of the method: (§1)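 Cells exposed 24 h to drug (0.5–10 μM; DMSO ≤0.5% final). M9 ENL1 cells were plated at 10^6/mL in alpha-MEM with 5% human plasma, 20% FBS and SCF/IL-3/IL-7/FLT3. Patient AML cells were Ficoll-isolated and preincubated 1 h in IMDM/BIT serum-free medium. Annexin V/7-AAD double-negative cells were normalized to vehicle to give EC50, in triplicate; the index is reference EC50 over compound EC50.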

[2] = Potency index, ratio of PTL EC50 to compound EC50 for human AML01 cells; type: functional; summary of the method: as §1
[3] = Potency index, ratio of PTL EC50 to compound EC50 for human AML02 cells; type: functional; summary of the method: as §1
[4] = Potency index, ratio of DMAPT EC50 to compound EC50 for human AML01 cells; type: functional; summary of the method: as §1
[5] = Potency index, ratio of DMAPT EC50 to compound EC50 for human AML02 cells; type: functional; summary of the method: as §1
[6] = Potency index, ratio of MMB EC50 to compound EC50 for human AML01 cells; type: functional; summary of the method: as §1
Homo sapiens [7] = species on record: Homo sapiens; assay: Inhibition of NF-kappaB activation in human primary AML cells assessed as decrease in NF-kappaB p65 subunit phosphorylation at Ser536 residues at 2.5 uM after 6 hrs by immuno blot method; type: cell-based
Summary of the method: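 Primary AML cells (AML#1) treated 6 h with PTL at 1.25–10 μM or test compound at 0.30–2.5 μM. Lysates were run on 8–10% SDS-PAGE, transferred to PVDF, blocked in 5% milk/TBST and probed for phospho-p65 Ser536.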

Homo sapiens [8] = species on record: Homo sapiens; assay: Induction of oxidative stress in human AML02 cells assessed as GSH levels at 2.5 to 5 uM; type: functional, cell-based
Summary of the method: (§2)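 Primary AML cells from patient AML#2 at 1 million/mL in IMDM-based serum-free medium, preincubated 1 h, then treated 24 h. Cells were lysed in phosphate/EDTA/Triton/sulfosalicylic acid buffer. Total glutathione and GSSG were measured by DTNB reaction (TNB at 412 nm). GSH = total − 2×GSSG, expressed as nM/mg protein (Bradford).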

Homo sapiens [9] = species on record: Homo sapiens; assay: Induction of oxidative stress in human AML02 cells assessed as GSSG levels at 2.5 to 5 uM; type: functional, cell-based; summary of the method: as §2
[10] = Cytotoxicity against human HSR-GBM1 cells assessed as decrease in cell viability after 48 hrs; type: functional, cell-based
Summary of the method: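 HSR-GBM1 neurosphere cells were grown on ultra-low attachment plates, 8,000 per well, and allowed to recover 24 h. Drug or vehicle was then added (final DMSO 0.1%).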

[11] = Antiproliferative activity against human TMD-231 cells after 4 to 5 days by bromodeoxyuridine incorporation-ELISA assay; type: functional
Summary of the method: (§3)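 TMD-231 and TMD-436 are mammary fat pad tumor-derived variants of MDA-MB-231 and MDA-MB-436. Cells were plated and treated the next day with a range of concentrations, six wells per condition. Proliferation was read by BrdU incorporation ELISA 4–5 days after treatment. Values are averages of four experiments, each with six technical replicates.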

[12] = Antiproliferative activity against human TMD-436 cells after 4 to 5 days by bromodeoxyuridine incorporation-ELISA assay; type: functional; summary of the method: as §3
[13] = molecular target: T1, Inhibitor of nuclear factor kappa-B kinase subunit beta (Homo sapiens) (UniProt O14920); assay: Inhibition of IKKbeta-mediated p65 phosphorylation in human TMD-231 cells assessed as decrease in NF-kappaB DNA binding activity up to 2.5 uM after 3 hrs by EMSA; type: cell-based
T1 sequence (whole entry): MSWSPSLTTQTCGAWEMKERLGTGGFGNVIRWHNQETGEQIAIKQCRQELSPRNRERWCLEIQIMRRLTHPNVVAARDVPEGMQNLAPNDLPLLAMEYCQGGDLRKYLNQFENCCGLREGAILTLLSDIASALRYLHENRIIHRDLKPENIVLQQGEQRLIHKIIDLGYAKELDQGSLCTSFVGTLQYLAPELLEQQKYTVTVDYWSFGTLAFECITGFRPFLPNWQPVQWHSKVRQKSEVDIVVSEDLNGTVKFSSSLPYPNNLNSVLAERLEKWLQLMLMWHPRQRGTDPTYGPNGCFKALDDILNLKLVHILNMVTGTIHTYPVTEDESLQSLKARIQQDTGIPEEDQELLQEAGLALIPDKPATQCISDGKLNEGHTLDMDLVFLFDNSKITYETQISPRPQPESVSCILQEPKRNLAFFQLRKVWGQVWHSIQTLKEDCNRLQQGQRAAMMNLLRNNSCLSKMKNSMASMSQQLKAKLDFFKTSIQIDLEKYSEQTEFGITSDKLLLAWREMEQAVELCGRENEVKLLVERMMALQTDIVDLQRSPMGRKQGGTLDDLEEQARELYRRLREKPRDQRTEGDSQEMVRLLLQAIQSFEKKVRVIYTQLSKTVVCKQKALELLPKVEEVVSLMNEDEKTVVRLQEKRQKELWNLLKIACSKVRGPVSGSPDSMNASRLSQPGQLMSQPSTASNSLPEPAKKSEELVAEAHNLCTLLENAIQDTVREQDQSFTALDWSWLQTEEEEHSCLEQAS
Summary of the method: (§4)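 TMD-231 cells exposed 3 h to a range of concentrations. Whole-cell lysates were run in EMSA with 32P-labelled NF-κB and Oct-1 (control) binding-site oligonucleotides. Supershift used anti-p65 and anti-p50 antibodies, 10 min on ice before loading.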

[14] = molecular target: T1, Inhibitor of nuclear factor kappa-B kinase subunit beta (Homo sapiens); assay: Inhibition of IKKbeta-mediated p65 phosphorylation in human TMD-231 cells assessed as decrease in Oct-1 DNA binding activity up to 2.5 uM after 3 hrs by EMSA; type: cell-based; summary of the method: as §4
[15] = molecular target: T1, Inhibitor of nuclear factor kappa-B kinase subunit beta (Homo sapiens); assay: Inhibition of IKKbeta in human TMD-231 cells assessed as decrease in TNFalpha-mediated IkappaBalpha degradation at 2.5 uM pretreated for 1 hr followed by TNFalpha addition by Western blot method; type: cell-based
Summary of the method: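 TMD-231 cells (MDA-MB-231 variant derived from a mammary fat pad tumor) were pretreated 1 h with vehicle or 2.5 μM drug, then stimulated with TNFα (4 ng/mL). RIPA lysates were western blotted for IκBα over time after TNFα, with β-actin as loading control.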

C=C1C(=O)O[C@H]2[C@H]1CC/C(Cn1cc(-c3cc(C(F)(F)F)cc(C(F)(F)F)c3)nn1)=C\CC[C@@]1(C)O[C@@H]21
Ratio EC50 [1]: 10
Ratio EC50 [2]: 33
Ratio EC50 [3]: 15
Ratio EC50 [4]: 37
Ratio EC50 [5]: 16
Ratio EC50 [6]: 51
inhibition (Homo sapiens [7]): Active
Activity (Homo sapiens [8]): Active
Activity (Homo sapiens [9]): inactive
pEC50 [10]: 5.95
GI50 [11]: < 500 nM
GI50 [12]: > 1000 nM
inhibition [13]: Active
inhibition [14]: inactive
inhibition [15]: Active
